In the library only some 2.9% were active in any assay of this set; here they are far more common.
E-sel inducer: induces E-selectin expression in human endothelial cells | P16581 | HUVEC E-selectin immunofluorescence imaging; normalized: neutral wells 0, TNF-alpha wells 100 | activation, % at 7.58 µM | hit rate 0.37% among 260,000;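 active means mean E-selectin-positive cell signal at least 10% of the positive control, reached in at least 60% of replicates, without over 20% cell loss; inconclusive means no rule given, readout overlaps actives, possibly toxicity-flagged; inactive means the rest, including those meeting only one limit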
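Read-out basis: % PE-positive cells; Test system: HUVEC primary endothelial cells; Technique: immunofluorescence imaging; Dosing: single-point compound dose.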
DENV2 CPE: inhibitors of DENV2 cytopathic effect. DENV2-infected cells, cytopathic effect rescue, plate reader. CPE inhibition, % at 9.99 µM. hit rate 1.7% among 350,000. AID 651640; in the data active means CPE inhibition above about 20%, passing the limit was not always enough; inconclusive means no clear call, values can overlap the other calls; tested in BHK-21 cells;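 further: 0% = median of neutral control wells and 100% = median of positive control wells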
SIRT5 block: blocks human SIRT5 desuccinylation of peptide; Purified SirT5, succinyl-peptide AMC, trypsin-coupled fluorescence; inhibition, % at 15 µM; hit rate 1.1% among 330,000; in the data active means inhibition above about 15%; inconclusive means no clear call, values can overlap the other calls
Target sequence (Q9NXA8 whole entry, looked up): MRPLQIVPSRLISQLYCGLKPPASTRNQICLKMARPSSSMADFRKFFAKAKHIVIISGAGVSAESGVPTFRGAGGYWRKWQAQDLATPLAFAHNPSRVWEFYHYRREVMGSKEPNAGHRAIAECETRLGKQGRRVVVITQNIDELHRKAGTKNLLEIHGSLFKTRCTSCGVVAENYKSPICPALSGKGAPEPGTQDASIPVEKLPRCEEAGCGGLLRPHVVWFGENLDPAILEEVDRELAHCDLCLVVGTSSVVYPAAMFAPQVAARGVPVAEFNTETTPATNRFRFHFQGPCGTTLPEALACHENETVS
* hit, by the source's call; ? = inconclusive; / = no result given.

SMILES | E-sel inducer | DENV2 CPE | SIRT5 block
C[C@H](CO)N1C[C@H](C)[C@H](CN(C)S(C)(=O)=O)Oc2cc(C3=CCCCC3)ccc2S1(=O)=O | 0 | 2 | -3
CCN(CC(=O)NCc1ccc(Cl)cc1)C(=O)CSCC(=O)Nc1ccc(C)cc1 | 0 | -5 | 11
Cc1ccc(NS(=O)(=O)c2cccc(C(=O)NCCCn3ccnc3)c2)cc1 | 0 | -5 | 2
COc1ccc(N2CCN(C(=O)C(=O)c3ccc(F)cc3)CC2)cc1 | -6 | -15 | -5
C[C@@H]1CN([C@@H](C)CO)C(=O)c2cccc(NC(=O)Nc3ccc(C(F)(F)F)cc3)c2O[C@@H]1CN(C)Cc1ccccc1 | -1 | 2 | -2
CCC(=O)Nc1ccc2c(c1)OC[C@@H](C)N(C(=O)c1ccccc1F)C[C@H](C)[C@@H](OC)CN(C)C2=O | 0 | 10 | -5
CCNC(=O)[C@H]1[C@H](CO)[C@H]2Cn3c(ccc(-c4cccc(OC)c4)c3=O)[C@H]2N1C(=O)NC(C)C | 0 | 31* | -26
COc1ccccc1N/C(N)=N/c1nc(C)cc(C)n1 | 5 | 0 | /
C[C@H]1CN([C@@H](C)CO)C(=O)c2cccc(NC(=O)CCCCCC(=O)Nc3ccccc3N)c2O[C@@H]1CN(C)Cc1ccc(-c2ccccc2)cc1 | 1 | -1 | 17*
C[C@@H]1CCCCO[C@@H](CN(C)Cc2ccc(Cl)c(Cl)c2)[C@@H](C)CN([C@@H](C)CO)C(=O)c2cc(NS(=O)(=O)c3ccccc3)ccc2O1 | 0 | 23* | /
CCOC(=O)N1CCC2CC1c1cc(Cl)ccc12 (centres undefined) | 0 | ? | 2
CC1CCCN(C(=O)CNS(=O)(=O)c2cccs2)C1 (centres undefined) | / | 0 | 3
C[C@H]1CN([C@@H](C)CO)C(=O)c2cc(C3=CCCCC3)cnc2O[C@H]1CN(C)Cc1cccc(F)c1 | 1 | 5 | 0
CC(=O)Nc1ccc(S(=O)(=O)NCCC(=O)OCC(=O)N2CCN(C(=O)c3ccco3)CC2)cc1 | 0 | 16 | 2
Fc1ccc(F)c(NC(=S)NCCc2ccccc2)c1 | 0 | 11 | -3
CN(C)CC(=O)N1[C@@H](C#N)[C@@H](c2ccc(C#CC3CCCC3)cc2)[C@@H]1CO | 0 | 39* | 2
COc1ccc(NC(=O)Nc2cccc3c2O[C@H](CN(C)C(=O)NC2CCCCC2)[C@H](C)CN([C@@H](C)CO)C3=O)cc1 | 1 | 88* | 4
COc1ccc2c3c(n(C)c2c1)[C@@H](CO)N(C(=O)c1ccccn1)CC31CCN(C)CC1 | 0 | 35* | /
C[C@@H]1CN([C@H](C)CO)C(=O)c2cc(-c3ccccc3F)cnc2O[C@H]1CN(C)Cc1ccccc1 | 0 | 5 | -2
CCCC#Cc1ccc2c(c1)O[C@@H](CN(C)C(=O)Nc1ccc(OC)cc1)[C@@H](C)CN([C@H](C)CO)S2(=O)=O | / | -3 | 6
COc1cc2cc(CCOC(=O)CCCC(=O)O)oc(=O)c2cc1OC | 0 | -7 | /
COC(=O)c1ccc(C)c(NC(=O)CCc2ccc(OC)cc2)c1 | -1 | -8 | -2
CC(C)CC#Cc1ccc2c(c1)O[C@@H](CN(C)Cc1cncnc1)[C@H](C)CN([C@@H](C)CO)S2(=O)=O | 0 | 24* | -2
Nc1cccc(Oc2c(F)c(F)c(Oc3cccc(N)c3)c(F)c2F)c1 | 12 | 9 | -1
CCCN(CC(=O)Nc1ccc(C(N)=O)cc1)CC(=O)Nc1ccc(Cl)cc1Cl | -1 | -5 | -5
SMILES | E-sel inducer | DENV2 CPE | SIRT5 block
COc1ccc(NC(=O)N(C)C[C@H]2Oc3cc(C#CCC(C)C)ccc3S(=O)(=O)N([C@H](C)CO)C[C@@H]2C)cc1 | 1 | ? | 26*
C[C@@H]1CN([C@H](C)CO)C(=O)c2cccc(NC(=O)c3ccncc3)c2O[C@@H]1CN(C)Cc1ccc(C(=O)Nc2ccccc2N)cc1 | 58* | -2 | /
COc1ccc(C(C)=O)cc1CSc1nnc(Nc2ccc(C)cc2C)s1 | / | -6 | /
Cc1ccc(Cl)cc1N1CCN(CC(O)COC(C)C)CC1 (centres undefined) | / | 33* | -2
CS(=O)(=O)c1ccc(C(=O)OCC(=O)N2CCOCC2)cc1[N+](=O)[O-] | 0 | 7 | /
C[C@@H]1CN([C@@H](C)CO)C(=O)c2c(c3ccccc3n2C)-c2ccccc2CO[C@H]1CN(C)Cc1cccc(C(=O)Nc2ccccc2N)c1 | 0 | -4 | 17*
Cc1ccc(C)c(NC(=O)C2CCCN(S(=O)(=O)c3ccc4[nH]c(=O)ccc4c3)C2)c1 (centres undefined) | 0 | -5 | /
COC(=O)Nc1ccc(S(=O)(=O)NCCCCCC(=O)O)cc1 | -3 | 2 | -2
